ChEMBL document CHEMBL3860048 (J Med Chem, 2016)
Active and inactive are the calls of the source. The rule behind the calls is not given here. Where a SMILES comes first, the peptide text is derived from it. [ ]: non-standard residue; d: D form. Phe(3-F) = N[C@@H](Cc1cccc(F)c1)C(=O)O; Arg(Me) = CNC(=N)NCCC[C@H](N)C(=O)O; azaGly = NNC(=O)O

Assays:
KiSS-1 receptor [1] = molecular target: KiSS-1 receptor (Rattus norvegicus, UniProt Q924U1); experiment: Agonist activity at rat KISS1R expressed in CHO/dhfr cells assessed as increase in intracellular Ca2+ levels measured for 180 secs by Fluo 3-AM dye based FLIPR assay; type: functional, cell-based
Chain of KiSS-1 receptor (Rattus norvegicus, UniProt Q924U1) (Q924U1 whole entry): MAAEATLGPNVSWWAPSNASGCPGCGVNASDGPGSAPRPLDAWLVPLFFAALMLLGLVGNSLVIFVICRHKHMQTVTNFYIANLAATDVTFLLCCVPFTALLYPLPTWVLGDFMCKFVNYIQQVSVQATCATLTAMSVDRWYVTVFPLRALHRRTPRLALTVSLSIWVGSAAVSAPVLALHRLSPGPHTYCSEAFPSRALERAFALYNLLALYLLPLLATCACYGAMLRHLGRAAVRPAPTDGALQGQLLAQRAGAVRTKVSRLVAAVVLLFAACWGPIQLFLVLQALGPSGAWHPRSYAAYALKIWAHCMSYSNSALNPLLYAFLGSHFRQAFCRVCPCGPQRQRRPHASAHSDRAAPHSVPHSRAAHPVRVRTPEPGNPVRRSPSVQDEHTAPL

KiSS-1 receptor [2] = molecular target: KiSS-1 receptor (Homo sapiens, UniProt Q969F8); experiment: Agonist activity at human KISS1R expressed in CHO/dhfr cells assessed as increase in intracellular Ca2+ levels measured for 180 secs by Fluo 3-AM dye based FLIPR assay; type: functional, cell-based
Chain of KiSS-1 receptor (Homo sapiens, UniProt Q969F8) (Q969F8 whole entry): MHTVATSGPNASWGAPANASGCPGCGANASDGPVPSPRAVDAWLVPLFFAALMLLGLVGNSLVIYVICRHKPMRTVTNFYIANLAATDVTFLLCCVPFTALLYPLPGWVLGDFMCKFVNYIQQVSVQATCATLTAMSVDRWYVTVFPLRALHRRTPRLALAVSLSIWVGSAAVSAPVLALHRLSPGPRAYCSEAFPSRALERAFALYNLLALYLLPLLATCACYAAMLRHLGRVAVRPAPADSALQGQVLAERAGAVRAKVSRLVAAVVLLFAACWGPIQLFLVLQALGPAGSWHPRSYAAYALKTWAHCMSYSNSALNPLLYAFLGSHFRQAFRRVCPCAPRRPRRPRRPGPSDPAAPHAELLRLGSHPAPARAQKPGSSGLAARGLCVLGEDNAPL
Summary of the method: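 CHO cells expressing human KISS1R; FLIPR recording of ligand-induced [Ca2+]i rise over time. Maximum response taken and expressed as percent of the response to a maximal concentration of metastin(45-54). EC50 = concentration giving half-maximal mobilization, from nonlinear regression of smoothed data. Reported as ratio to the metastin(45-54) EC50.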

Rattus norvegicus = experiment: Inhibition of testosterone levels in CD(SD) rat assessed as plasma testosterone level <0.04 ng/ml at 0.03 nmol/hr, sc administered continuously for 6 days through alzet osmotic pump measured after 6 days by radio-immunoassay; type: functional, organism-based

For `CNC(=N)NCCC[C@H](NC(=O)[C@H](CC(C)C)NC(=O)NNC(=O)[C@H](Cc1ccccc1)NC(=O)[C@@H](NC(=O)[C@H](CC(N)=O)NC(=O)[C@@H](C)NC(=O)[C@@H](Cc1ccc(O)cc1)NC(C)=O)[C@@H](C)O)C(=O)N[C@@H](Cc1c[nH]c2ccccc12)C(N)=O`, the EC50 (KiSS-1 receptor [1]) was 16 nM and the EC50 (KiSS-1 receptor [2]) was 2.7 nM.
In the case of `CNC(=N)NCCC[C@H](NC(=O)[C@H](CC(C)C)NC(=O)NNC(=O)[C@H](Cc1ccccc1)NC(=O)[C@@H](NC(=O)[C@H](CC(N)=O)NC(=O)[C@H](C)NC(=O)[C@@H](Cc1ccc(O)cc1)NC(C)=O)[C@@H](C)O)C(=O)N[C@@H](Cc1c[nH]c2ccccc12)C(N)=O`, the EC50 (KiSS-1 receptor [1]) is reported as 6 nM and the EC50 (KiSS-1 receptor [2]) is reported as 1.2 nM.
`CNC(=N)NCCC[C@H](NC(=O)[C@H](CC(C)C)NC(=O)NNC(=O)[C@H](Cc1ccccc1)NC(=O)[C@@H](NC(=O)[C@H](CC(N)=O)NC(=O)C1CN(C(=O)[C@@H](Cc2ccc(O)cc2)NC(C)=O)C1)[C@@H](C)O)C(=O)N[C@@H](Cc1c[nH]c2ccccc12)C(N)=O` showed an EC50 (KiSS-1 receptor [1]) of 15 nM and an EC50 (KiSS-1 receptor [2]) of 2.3 nM.
`CNC(=N)NCCC[C@H](NC(=O)[C@H](CC(C)C)NC(=O)NNC(=O)[C@H](Cc1ccccc1)NC(=O)[C@@H](NC(=O)[C@H](CC(N)=O)NC(=O)[C@H](CCCCN)NC(=O)[C@@H](Cc1ccc(O)cc1)NC(C)=O)[C@@H](C)O)C(=O)N[C@@H](Cc1c[nH]c2ccccc12)C(N)=O` was tested, and the EC50 (KiSS-1 receptor [1]) was 6.8 nM, the inhibition (Rattus norvegicus) was “Active” and the EC50 (KiSS-1 receptor [2]) was 1.6 nM.
For `CNC(=N)NCCC[C@H](NC(=O)[C@H](CC(C)C)NC(=O)NNC(=O)[C@H](Cc1ccc(F)cc1)NC(=O)[C@@H](NC(=O)[C@H](CC(N)=O)NC(=O)[C@@H](Cc1c[nH]c2ccccc12)NC(=O)[C@@H](Cc1ccc(O)cc1)NC(C)=O)[C@@H](C)O)C(=O)N[C@@H](Cc1c[nH]c2ccccc12)C(N)=O`, the EC50 (KiSS-1 receptor [1]) was 4.7 nM, the inhibition (Rattus norvegicus) was “Active” and the EC50 (KiSS-1 receptor [2]) was 1.9 nM.
For `CNC(=N)NCCC[C@H](NC(=O)[C@H](CC(C)C)NC(=O)NNC(=O)[C@H](Cc1ccccc1)NC(=O)[C@@H](NC(=O)[C@H](CC(N)=O)NC(=O)[C@H](CCC(=O)O)NC(=O)[C@@H](Cc1ccc(O)cc1)NC(C)=O)[C@@H](C)O)C(=O)N[C@@H](Cc1c[nH]c2ccccc12)C(N)=O`, the EC50 (KiSS-1 receptor [1]) was 11 nM, the inhibition (Rattus norvegicus) was “Active” and the EC50 (KiSS-1 receptor [2]) was 2.8 nM.
`CNC(=N)NCCC[C@H](NC(=O)[C@H](CC(C)C)NC(=O)NNC(=O)[C@H](Cc1ccccc1)NC(=O)[C@@H](NC(=O)[C@H](CC(N)=O)NC(=O)[C@@H]1Cc2ccccc2CN1C(=O)[C@@H](Cc1ccc(O)cc1)NC(C)=O)[C@@H](C)O)C(=O)N[C@@H](Cc1c[nH]c2ccccc12)C(N)=O` gave an EC50 (KiSS-1 receptor [1]) of 7 nM and an EC50 (KiSS-1 receptor [2]) of 0.49 nM.
Molecule `CNC(=N)NCCC[C@H](NC(=O)[C@H](CC(C)C)NC(=O)NNC(=O)[C@H](Cc1ccccc1)NC(=O)[C@@H](NC(=O)[C@H](CC(N)=O)NC(=O)[C@H]1CCCN1C(=O)[C@@H](Cc1ccc(O)cc1)NC(C)=O)[C@@H](C)O)C(=O)N[C@@H](Cc1c[nH]c2ccccc12)C(N)=O` has an EC50 (KiSS-1 receptor [1]) of 110 nM and an EC50 (KiSS-1 receptor [2]) of 5.8 nM.
For `CNC(=N)NCCC[C@H](NC(=O)[C@H](CC(C)C)NC(=O)NNC(=O)[C@H](Cc1ccccc1)NC(=O)[C@@H](NC(=O)[C@H](CC(N)=O)NC(=O)[C@@H](CC(C)C)NC(=O)[C@@H](Cc1ccc(O)cc1)NC(C)=O)[C@@H](C)O)C(=O)N[C@@H](Cc1c[nH]c2ccccc12)C(N)=O`, the EC50 (KiSS-1 receptor [1]) was 12 nM, the inhibition (Rattus norvegicus) was “Active” and the EC50 (KiSS-1 receptor [2]) was 2 nM.
Work on `CNC(=N)NCCC[C@H](NC(=O)[C@H](CC(C)C)NC(=O)NNC(=O)[C@H](Cc1ccccc1)NC(=O)[C@@H](NC(=O)[C@H](CC(N)=O)NC(=O)[C@H]1CCCN(C(=O)[C@@H](Cc2ccc(O)cc2)NC(C)=O)C1)[C@@H](C)O)C(=O)N[C@@H](Cc1c[nH]c2ccccc12)C(N)=O` yielded an EC50 (KiSS-1 receptor [1]) of 45 nM and an EC50 (KiSS-1 receptor [2]) of 5.5 nM.
`CNC(=N)NCCC[C@H](NC(=O)[C@H](CC(C)C)NC(=O)NNC(=O)[C@H](Cc1cccc(F)c1)NC(=O)[C@@H](NC(=O)[C@H](CC(N)=O)NC(=O)CNC(=O)[C@@H](Cc1ccc(O)cc1)NC(C)=O)[C@@H](C)O)C(=O)N[C@@H](Cc1c[nH]c2ccccc12)C(N)=O` (Ac-[dY]GNT[Phe(3-F)][azaGly]L[Arg(Me)]W-NH2) gave an EC50 (KiSS-1 receptor [1]) of 7.4 nM and an EC50 (KiSS-1 receptor [2]) of 1.1 nM.
In the case of `CNC(=N)NCCC[C@H](NC(=O)[C@H](CC(C)C)NC(=O)NNC(=O)[C@H](Cc1cccc(F)c1)NC(=O)[C@@H](NC(=O)[C@H](CC(N)=O)NC(=O)[C@H](Cc1c[nH]c2ccccc12)NC(=O)[C@@H](Cc1ccc(O)cc1)NC(C)=O)[C@@H](C)O)C(=O)N[C@@H](Cc1c[nH]c2ccccc12)C(N)=O` (Ac-[dY]WNT[Phe(3-F)][azaGly]L[Arg(Me)]W-NH2), the EC50 (KiSS-1 receptor [1]) is reported as 1.2 nM and the EC50 (KiSS-1 receptor [2]) is reported as 0.073 nM.
